Legend:
[1] = folding enthalpy; higher = less favourable; fluorescence melt of hairpins on a sequencing array, two-state fit; conditions: sodium 0.088 M
How it was run: (§1)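 With Cy3 and quencher oligos annealed, library hairpins on a sequenced MiSeq flow cell were imaged for Cy3 fluorescence in 50 mM Na-HEPES pH 8.0, 25 mM NaCl, in 2.5 °C steps up to 60 °C. Melting temperature and folding enthalpy were derived from bootstrapped two-state fits of signals normalised to pre-quench Cy3 and to control constructs. Four replicates were combined by inverse variance, with fitted temperatures raised by 9.35 °C to match UV melts.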

[2] = melting temperature; fluorescence melt of hairpins on a sequencing array, two-state fit, raised by 9.35 °C to match UV melts; conditions: sodium 0.088 M
How it was run: as §1

Row | Sequence | folding enthalpy [1] [kcal/mol] | Tm [2] [°C]
1 | GTTGGTCGAAAGACTAAC (((.(((....))).))) | -25.9 | 50.9
2 | GTTGGTGAAAACCAAC ((((((....)))))) | -37 | 58.5
3 | GTTGGTGGAAACATCGAC ((.(.((....)).).)) | -21.1 | 35.1
4 | GTTGTAGGAAACCACAAC (((((.(....).))))) | -32.5 | 39.9
5 | GTTGTCCCGAAAGGGAAC (((..(((....)))))) | -20.7 | 50.4
6 | GTTGTCCGAAAGGATAAC (((.(((....))).))) | -44.9 | 51.9
7 | GTTGTCGAAAGACTAAAC ((((((....)))..))) | -13.6 | 29.5
8 | GTTGTCGAAAGACTTAAC ((((((....)))..))) | -10 | 27.2
9 | GTTGTCGGAAACGATAAC (((.(((....))).))) | -34.6 | 47.8
10 | GTTGTCGGAAACGGCAAC ((((.((....)).)))) | -37.7 | 56.2
11 | GTTGTGGGAAACCATAAC (((.(((....))).))) | -32.4 | 43.5
12 | GTTGTGGGAAACCATAGC (.(.(((....))).).) | -12.7 | 27.6
13 | GTTTAAGAAATTAAAC ((((((....)))))) | -16.8 | 32.4
14 | GTTTAAGCGAAAGCTAAC (((..(((....)))))) | -11.8 | 32
15 | GTTTAAGGAAACCTAAAC (((((.(....).))))) | -9.26 | 24.8
16 | GTTTACGCGAAAGCGAAC (((..(((....)))))) | -9.1 | 31.8
17 | GTTTACGGAAACGTGAAC (((.(((....))).))) | -27.7 | 46
18 | GTTTAGACGAAAGTCAAC (((..(((....)))))) | -9.97 | 30.4
19 | GTTTAGGGAAACCTAAAC (((((((....))))))) | -39.9 | 52.7
20 | GTTTATGGAAACATAAGC (.(((((....))))).) | -20.8 | 33.7
21 | GTTTATGGAAACATAGAC ((.((((....)))).)) | -23.7 | 32.2
22 | GTTTATGGAAACGTAAAC (((((.(....).))))) | -30 | 37.5

Row | Sequence | folding enthalpy [1] [kcal/mol] | Tm [2] [°C]
23 | GTTTCAACGAAAGTTAAC (((..(((....)))))) | -15.8 | 35.5
24 | GTTTCACGAAAGTGAAC (((.(((....)))))) | -14.4 | 49.4
25 | GTTTCCGAAAGGACAAAC ((((((....)))..))) | -9.58 | 26.1
26 | GTTTCCGAAAGGACGAAC ((((((....)))..))) | -9.15 | 21.9
27 | GTTTCCGAAAGGAGGAAC ((((((....)))..))) | -9.8 | 27.4
28 | GTTTCGCGAAAGCGAAC (((.(((....)))))) | -10.4 | 53.9
29 | GTTTCGCGAAAGCGGAAC (((.(((....))).))) | -23.4 | 59.2
30 | GTTTCGGGAAACCGAAAC (((((((....))))))) | -40.2 | 62.5
31 | GTTTCGGGAAACTGAGAC ((.((.(....).)).)) | -13.2 | 35.7
32 | GTTTCGGGAAACTGGAAC (((.(.(....).).))) | -13.5 | 39.8
33 | GTTTCTCGAAAGAGAAC (((.(((....)))))) | -17.1 | 42.4
34 | GTTTCTCGAAAGAGGAAC (((.(((....))).))) | -34.7 | 49.1
35 | GTTTCTGGAAACGGAAAC (((((.(....).))))) | -31.8 | 45.5
36 | GTTTGAACGAAAGTTAAC (((..(((....)))))) | -12.3 | 24.4
37 | GTTTGAGGAAACTTAAGC (.((.((....)).)).) | -13.9 | 31.9
38 | GTTTGCGAAAGCAGTAAC ((((((....)))..))) | -12.9 | 30.6
39 | GTTTGCGGAAACGCGAAC (((.(((....))).))) | -35.7 | 56.9
40 | GTTTGCGGAAACGTAAAC ((((.((....)).)))) | -32.3 | 48.6
41 | GTTTGGAAACAAAC (((((....))))) | -24.5 | 45.6
42 | GTTTGGCCGAAAGGCAAC (((..(((....)))))) | -11.5 | 37.7
43 | GTTTGGGAAACCAAAC ((((((....)))))) | -39.5 | 53.2
44 | GTTTGGGGAAACCCGAAC (((.(((....))).))) | -36.5 | 49.3

Row | Sequence | folding enthalpy [1] [kcal/mol] | Tm [2] [°C]
45 | GTTTGTGAAAACAAAC ((((((....)))))) | -37.6 | 53.7
46 | GTTTGTGGAAACACAAGC (.(((((....))))).) | -23.1 | 45.1
47 | GTTTGTGGAAACACGAAC (((.(((....))).))) | -36 | 49
48 | GTTTTACCGAAAGGTAAC (((..(((....)))))) | -12.3 | 33.6
49 | GTTTTACGAAAGTAGAAC (((.(((....))).))) | -29.2 | 41.2
50 | GTTTTAGGAAACTAAGAC ((.((((....)))).)) | -15.7 | 29
51 | GTTTTCCGAAAGGATAAC (((.(((....))).))) | -28.4 | 44.9
52 | GTTTTCGGAAACGGAAAC ((((.((....)).)))) | -27.1 | 47.1
53 | GTTTTGACGAAAGTCAAC (((..(((....)))))) | -11.5 | 34.6
54 | GTTTTGCGAAAGCAGAAC (((.(((....))).))) | -29.9 | 51.4
55 | GTTTTGGGAAACCAGAAC (((.(((....))).))) | -26.9 | 38.1
56 | GTTTTTGGAAACGAAAAC (((((.(....).))))) | -31.3 | 40.4
57 | TACCCGAAAGGGTA (((((....))))) | -14.4 | 66.1
58 | TAGACGAAAGTCTA (((((....))))) | -15.3 | 50.9
59 | TAGAGGAAACTCTA (((((....))))) | -8.94 | 32.1
60 | TATACGAAAGTATA (((((....))))) | -14.9 | 42.1
61 | TATCGGAAACGATA (((((....))))) | -17.8 | 43
62 | TATGGGAAACCATA (((((....))))) | -14.9 | 37.2
63 | TCACAGAAATGTGA (((((....))))) | -14.6 | 39.8
64 | TCAGTGAAAACTGA (((((....))))) | -16.9 | 42.6
65 | TCATCGAAAGATGA (((((....))))) | -22.9 | 49.7
66 | TCATGGAAACATGA (((((....))))) | -24.5 | 39.8

Row | Sequence | folding enthalpy [1] [kcal/mol] | Tm [2] [°C]
67 | TCCAGGAAACTGGA (((((....))))) | -22.8 | 46
68 | TCCTGGAAACAGGA (((((....))))) | -18.4 | 45.5
69 | TCGTGGAAACACGA (((((....))))) | -18.3 | 53.7
70 | TCGTTGAAAAACGA (((((....))))) | -20.3 | 44.7
71 | TCTCAGAAATGAGA (((((....))))) | -12.2 | 31.1
72 | TCTGAGAAATCAGA (((((....))))) | -11.1 | 33.4
73 | TGAGTGAAAACTCA (((((....))))) | -18.3 | 42.4
74 | TGCGTGAAAACGCA (((((....))))) | -18.1 | 66.2
75 | TGTCAGAAATGACA (((((....))))) | -17.6 | 40.2
76 | TGTCTGAAAAGACA (((((....))))) | -20.4 | 47.2
77 | TGTGAGAAATCACA (((((....))))) | -18.3 | 38.9
78 | TGTGTGAAAACACA (((((....))))) | -20 | 49
79 | TGTTCGAAAGAACA (((((....))))) | -17.1 | 52.3
80 | TTAGCGAAAGCTAA (((((....))))) | -16.2 | 51.2
81 | TTCGTGAAAACGAA (((((....))))) | -20.2 | 46.4
82 | TTCTCGAAAGAGAA (((((....))))) | -15.2 | 49.1
83 | TTGGTGAAAACCAA (((((....))))) | -15.8 | 44.8
84 | TTGTGGAAACACAA (((((....))))) | -19.7 | 40.4
85 | TTTGGGAAACCAAA (((((....))))) | -13.6 | 38.2
